Assay [1] has as its target Somatostatin receptor type 1 (Homo sapiens, UniProt P30872). Nature of the assay: Displacement of [125I]-[Leu8, DTrp22, Tyr25]SRIF28 from human sst1 receptor expressed in CHOK1 cells by autoradiography. The class given is cell-based, CHO-K1.
The target of assay [2] is T1, Somatostatin receptor type 2 (Homo sapiens, UniProt P30874). Nature of the assay: Displacement of [125I]-[Leu8, DTrp22, Tyr25]SRIF28 from human sst2 receptor expressed in chinese hamster CCL39 cells by autoradiography. The class given is cell-based.
T1 sequence (P30874 whole entry): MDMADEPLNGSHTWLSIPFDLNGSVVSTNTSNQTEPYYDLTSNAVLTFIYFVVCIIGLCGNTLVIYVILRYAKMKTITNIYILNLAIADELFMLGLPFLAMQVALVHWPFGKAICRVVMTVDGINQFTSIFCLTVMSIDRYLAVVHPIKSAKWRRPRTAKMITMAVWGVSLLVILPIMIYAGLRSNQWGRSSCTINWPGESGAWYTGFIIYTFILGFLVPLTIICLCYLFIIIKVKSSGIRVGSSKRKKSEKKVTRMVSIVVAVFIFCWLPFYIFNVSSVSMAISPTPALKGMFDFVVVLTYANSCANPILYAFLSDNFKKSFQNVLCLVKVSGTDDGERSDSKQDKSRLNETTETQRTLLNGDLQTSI
Assay [3] addresses Somatostatin receptor type 3 (Homo sapiens, UniProt P32745). The experiment in a line: Displacement of [125I]-[Leu8, DTrp22, Tyr25]SRIF28 from human sst3 receptor expressed in chinese hamster CCL39 cells by autoradiography. The format is cell-based. A general note: Loss of bound radioactivity is the signal in a displacement assay; it reports binding, not function.
The target in assay [4] is T1, Somatostatin receptor type 2. Nature of the assay: Agonist activity at T7-tagged human sst2 receptor expressed in HEK293 cells at 100 to 10000 nM. The format is functional, cell-based. The method in brief: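 Immunofluorescence microscopy internalization in HEK-sst2 cells. Agonist mode: peptides at 100 nM to 10,000 nM. Antagonist mode: 100 nM [Tyr3]-octreotide with 100-fold excess of peptide. Treatment 30 min at 37 °C, 5% CO2 in growth medium, then staining with polyclonal sst2-specific R2-88 antibody; n ≥ 2.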

Assay [5] deals with Somatostatin receptor type 4 (Homo sapiens, UniProt P31391). Nature of the assay: Displacement of [125I]-[Leu8, DTrp22, Tyr25]SRIF28 from human sst4 receptor expressed in chinese hamster CCL39 cells by autoradiography. The format is cell-based.
Chain of Somatostatin receptor type 4 (P31391 whole entry): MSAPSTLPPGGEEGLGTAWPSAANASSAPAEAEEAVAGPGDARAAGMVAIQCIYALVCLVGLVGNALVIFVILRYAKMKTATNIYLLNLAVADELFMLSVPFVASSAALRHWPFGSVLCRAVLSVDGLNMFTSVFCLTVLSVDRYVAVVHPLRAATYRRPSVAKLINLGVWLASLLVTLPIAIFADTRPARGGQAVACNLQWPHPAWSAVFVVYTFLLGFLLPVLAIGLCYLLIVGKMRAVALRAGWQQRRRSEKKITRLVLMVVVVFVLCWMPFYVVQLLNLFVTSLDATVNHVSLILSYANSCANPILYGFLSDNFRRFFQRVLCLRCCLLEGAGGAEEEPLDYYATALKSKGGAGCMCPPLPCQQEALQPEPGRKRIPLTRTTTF
Assay [6] addresses Somatostatin receptor type 5 (Homo sapiens, UniProt P35346). Nature of the assay: Displacement of [125I]-[Leu8, DTrp22, Tyr25]SRIF28 from human sst5 receptor expressed in CHOK1 cells by autoradiography. The format is cell-based, CHO-K1.

Our source for the IC50 and Activity values is ChEMBL document CHEMBL1150261, “Ring size in octreotide amide modulates differently agonist versus antagonist binding affinity and selectivity” (J Med Chem, 2008).

Activity calls are given as the source filed them. The calls are words filed in the database; no cut-off is given here.

Chain of Somatostatin receptor type 5 (P35346 whole entry): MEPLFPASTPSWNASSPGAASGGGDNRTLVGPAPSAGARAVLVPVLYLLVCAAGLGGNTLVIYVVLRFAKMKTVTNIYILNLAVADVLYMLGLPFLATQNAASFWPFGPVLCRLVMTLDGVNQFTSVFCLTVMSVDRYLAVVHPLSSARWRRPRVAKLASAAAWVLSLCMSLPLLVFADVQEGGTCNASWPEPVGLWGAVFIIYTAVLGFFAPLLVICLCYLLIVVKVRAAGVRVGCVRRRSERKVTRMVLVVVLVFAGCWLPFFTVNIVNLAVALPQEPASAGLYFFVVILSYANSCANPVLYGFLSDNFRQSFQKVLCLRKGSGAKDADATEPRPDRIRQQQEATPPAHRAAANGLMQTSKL
Chain of Somatostatin receptor type 3 (P32745 whole entry): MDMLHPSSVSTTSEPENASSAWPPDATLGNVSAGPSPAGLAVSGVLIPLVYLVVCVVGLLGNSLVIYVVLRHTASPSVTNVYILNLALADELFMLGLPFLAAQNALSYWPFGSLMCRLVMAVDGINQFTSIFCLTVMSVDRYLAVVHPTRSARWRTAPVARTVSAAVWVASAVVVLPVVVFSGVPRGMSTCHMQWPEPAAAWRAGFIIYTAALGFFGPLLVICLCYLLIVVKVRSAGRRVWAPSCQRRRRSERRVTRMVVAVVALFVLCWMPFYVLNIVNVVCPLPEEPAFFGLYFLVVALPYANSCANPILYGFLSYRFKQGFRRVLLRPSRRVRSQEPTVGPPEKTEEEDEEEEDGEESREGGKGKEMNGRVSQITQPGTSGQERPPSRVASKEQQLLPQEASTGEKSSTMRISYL
Chain of Somatostatin receptor type 1 (P30872 whole entry): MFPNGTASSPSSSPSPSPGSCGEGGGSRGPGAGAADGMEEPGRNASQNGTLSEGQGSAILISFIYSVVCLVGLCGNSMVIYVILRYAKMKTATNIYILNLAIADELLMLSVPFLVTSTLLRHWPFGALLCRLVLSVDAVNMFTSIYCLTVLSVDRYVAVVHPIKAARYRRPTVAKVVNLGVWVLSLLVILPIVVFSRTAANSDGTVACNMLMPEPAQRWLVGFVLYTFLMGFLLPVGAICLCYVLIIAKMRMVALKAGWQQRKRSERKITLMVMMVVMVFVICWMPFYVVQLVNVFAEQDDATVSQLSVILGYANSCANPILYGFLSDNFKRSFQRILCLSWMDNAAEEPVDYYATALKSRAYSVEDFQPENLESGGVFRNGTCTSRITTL

Take `C[C@@H](O)[C@H](NC(=O)[C@@H]1CSSC[C@H](NC(=O)[C@H](N)Cc2ccccc2)C(=O)N[C@@H](Cc2ccccc2)C(=O)N[C@H](Cc2c[nH]c3ccccc23)C(=O)N[C@@H](CCCCN)C(=O)N[C@@H]([C@@H](C)O)C(=O)N1)C(N)=O`: the IC50 in assay [1] was above 1000 nM; in assay [2], 1.9 nM; in assay [3] it was 39 nM; in assay [5], above 1000 nM. The outcome in assay [4] was Active.
Consider `C[C@@H](O)[C@@H]1NC(=O)[C@H](CCCCN)NC(=O)[C@@H](Cc2c[nH]c3ccccc23)NC(=O)[C@H](Cc2ccc(O)cc2)NC(=O)[C@H](NC(=O)[C@@H](N)Cc2ccc(Cl)cc2)CCSSCC[C@@H](C(=O)N[C@@H](Cc2ccc3ccccc3c2)C(N)=O)NC1=O`, for which the IC50 in assay [1] was 763 nM; in assay [2], 267 nM; in assay [3] it was 359 nM; in assay [5] it was 174 nM; in assay [6], 199 nM.
`C[C@@H](O)[C@H](NC(=O)[C@@H]1CCSSCC[C@H](NC(=O)[C@H](N)Cc2ccccc2)C(=O)N[C@@H](Cc2ccccc2)C(=O)N[C@H](Cc2c[nH]c3ccccc23)C(=O)N[C@@H](CCCCN)C(=O)N[C@@H]([C@@H](C)O)C(=O)N1)C(N)=O`: the IC50 in assay [1] was above 1000 nM; in assay [2], 4.9 nM; in assay [3], 452 nM; in assay [5], 115 nM; in assay [6], 109 nM.
For `C[C@@H](O)[C@H](NC(=O)[C@H]1CCSSCC[C@@H](NC(=O)[C@H](N)Cc2ccccc2)C(=O)N[C@@H](Cc2ccccc2)C(=O)N[C@H](Cc2c[nH]c3ccccc23)C(=O)N[C@@H](CCCCN)C(=O)N[C@@H]([C@@H](C)O)C(=O)N1)C(N)=O`, in assay [4], the outcome was Active.
Take `C[C@@H](O)[C@H](NC(=O)[C@@H]1NC(=O)[C@H]([C@@H](C)O)NC(=O)[C@H](CCCCN)NC(=O)[C@@H](Cc2c[nH]c3ccccc23)NC(=O)[C@H](Cc2ccccc2)NC(=O)[C@H](NC(=O)[C@H](N)Cc2ccccc2)SS1)C(N)=O`: the IC50 in assay [1] is above 1000 nM; in assay [2] it was 337 nM; in assay [3] it was above 1000 nM; in assay [5], 214 nM; in assay [6] it was above 1000 nM.

What is called IC50 is the concentration that inhibits the measured activity by half. Lower therefore signals inhibition by little substance.
